System: not listed separately
Test: Partition coefficient (logP)
Assay type: physicochemical
Conditions: octanol/water
In the case of CCCCOC(=O)c1ccc(-c2ccc(OS(N)(=O)=O)cc2)cc1, the logP is reported as 4.38.
NS(=O)(=O)Oc1ccc(-c2ccccc2)cc1 showed a logP of 3.45.
Work on CCOC(=O)c1ccc(-c2ccc(OS(N)(=O)=O)cc2)cc1 yielded a logP of 3.52.
C[C@]12CC[C@@H]3c4ccc(OS(N)(=O)=O)cc4CCC3[C@@H]1CCC2=O (single isomer, unassigned) [EMATE] gave a logP of 3.87.
For CCCOC(=O)c1ccc(-c2ccc(OS(N)(=O)=O)cc2)cc1, the logP was 3.99.
Work on N#Cc1ccc(-c2ccc(OS(N)(=O)=O)cc2)cc1 yielded a logP of 3.48.
With NS(=O)(=O)Oc1ccc2c3c(c(=O)oc2c1)CCCCC3 [IROSUSTAT] the logP was 2.65.
For COC(=O)c1ccc(-c2ccc(OS(N)(=O)=O)cc2)cc1, the logP was 3.18.
Cc1cc(=O)oc2cc(OS(N)(=O)=O)ccc12 gave a logP of 1.7.

Molecular target: T1, Steryl-sulfatase (Homo sapiens, UniProt P08842)
T1 sequence (P08842 whole entry): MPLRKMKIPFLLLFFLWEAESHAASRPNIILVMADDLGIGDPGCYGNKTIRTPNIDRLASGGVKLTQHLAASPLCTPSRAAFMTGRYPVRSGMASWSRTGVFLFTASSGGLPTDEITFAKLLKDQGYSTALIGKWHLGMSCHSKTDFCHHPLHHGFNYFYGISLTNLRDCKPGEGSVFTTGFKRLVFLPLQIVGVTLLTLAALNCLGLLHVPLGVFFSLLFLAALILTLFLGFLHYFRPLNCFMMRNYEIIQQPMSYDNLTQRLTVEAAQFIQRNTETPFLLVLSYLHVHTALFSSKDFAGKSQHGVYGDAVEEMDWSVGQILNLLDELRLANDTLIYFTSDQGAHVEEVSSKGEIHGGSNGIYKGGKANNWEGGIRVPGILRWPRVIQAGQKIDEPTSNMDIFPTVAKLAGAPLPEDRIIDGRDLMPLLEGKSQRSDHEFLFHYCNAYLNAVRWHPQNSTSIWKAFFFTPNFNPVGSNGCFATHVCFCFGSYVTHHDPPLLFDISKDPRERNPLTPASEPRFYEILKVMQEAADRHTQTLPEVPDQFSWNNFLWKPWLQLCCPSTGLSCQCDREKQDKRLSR
Test: Compound was evaluated for its inhibitory activity against estrone sulfatase enzyme
Conditions: not given
In short: (§1)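 They are added to tubes holding [3H]estrone sulfate (300,000 dpm) and inhibitor, which was dried from ethanol under nitrogen. Incubation runs 20 min at 37 °C and is quenched with toluene. Radioactivity in the toluene extract is counted. Triplicates are run alongside no-inhibitor controls and boiled-microsome blanks.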
CCCCOC(=O)c1ccc(-c2ccc(OS(N)(=O)=O)cc2)cc1 showed an IC50 of 5.8 uM tube-1.
In the case of NS(=O)(=O)Oc1ccc(-c2ccccc2)cc1, the IC50 is reported as 76.1 uM tube-1.
With CCOC(=O)c1ccc(-c2ccc(OS(N)(=O)=O)cc2)cc1 the IC50 was 4.2 uM tube-1.
In the case of C[C@]12CC[C@@H]3c4ccc(OS(N)(=O)=O)cc4CCC3[C@@H]1CCC2=O (single isomer, unassigned) [EMATE], the IC50 is reported as 0.1 uM tube-1.
Compound CCCOC(=O)c1ccc(-c2ccc(OS(N)(=O)=O)cc2)cc1 has an IC50 of 3.5 uM tube-1.
N#Cc1ccc(-c2ccc(OS(N)(=O)=O)cc2)cc1 showed an IC50 of 6.7 uM tube-1.
Compound COC(=O)c1ccc(-c2ccc(OS(N)(=O)=O)cc2)cc1 has an IC50 of 5.2 uM tube-1.
With Cc1cc(=O)oc2cc(OS(N)(=O)=O)ccc12 the IC50 was 10 uM tube-1.

Molecular target: T2, Steryl-sulfatase (Homo sapiens) (UniProt P08842)
T2 sequence (whole entry): T1 sequence (P08842 whole entry)
Test: Compound was evaluated for its percent inhibition against the estrone sulfatase enzyme at a concentration of 5 uM
Conditions: not given
In short: as §1, with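 “Placental microsomes, diluted to 115 µg/mL in 0.05 M Tris-HCl pH 7.2, are pre-warmed 5 min at 37 °C. They” for “They”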
Work on CCCCOC(=O)c1ccc(-c2ccc(OS(N)(=O)=O)cc2)cc1 yielded an inhibition of 48.4%.
In the case of NS(=O)(=O)Oc1ccc(-c2ccccc2)cc1, the inhibition is reported as 5.5%.
For CCOC(=O)c1ccc(-c2ccc(OS(N)(=O)=O)cc2)cc1, the inhibition was 53.4%.
For CCCOC(=O)c1ccc(-c2ccc(OS(N)(=O)=O)cc2)cc1, the inhibition was 60.5%.
Compound N#Cc1ccc(-c2ccc(OS(N)(=O)=O)cc2)cc1 has an inhibition of 44.2%.
For NS(=O)(=O)Oc1ccc2c3c(c(=O)oc2c1)CCCCC3 [IROSUSTAT], the inhibition was 86.8%.
COC(=O)c1ccc(-c2ccc(OS(N)(=O)=O)cc2)cc1 gave an inhibition of 44.2%.

Molecular target: T2, Steryl-sulfatase (Homo sapiens)
Conditions: 10 uM
In the case of Cc1cc(=O)oc2cc(OS(N)(=O)=O)ccc12, the inhibition is reported as 47.6%.

From ChEMBL document CHEMBL1135105, “Design, synthesis and biochemical evaluation of AC ring mimics as novel inhibitors of the enzyme estrone sulfatase (ES)” (Bioorg Med Chem Lett, 2002)
